RORA act – activators of orphan receptor RORA, primary screen, cell-based, luminescence; CHO-K1 Gal4-RORA LBD luciferase reporter; percent increase over mock-subtracted basal signal; activation, % at 10 µM; 65,000 tested, 1.5% active; AID 560, 2006;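 active = activation above the mean of all tested compounds plus 3 SD, cut at about 49% in these data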;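 note: 0% = DMSO-treated RORA cells and 100% = added signal equal to DMSO minus mock-transfected cells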
D1 allo mod – D1 CRE-luciferase signal change, two-sided – cell-based, HEK293 D1, dopamine EC30, D1 allosteric modulator project, primary screen; D(1A) dopamine receptor (Homo sapiens), P21728; dopamine EC30 potentiation; actives deviate in either direction; B-score at 10 µM; 58,000 tested, 5.9% active; AID 641, 2007;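 active = luminescence count or its row- and column-corrected plate score outside the 99.7% band of the plate's sample wells, on either side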
Target sequence (P21728 whole entry, looked up): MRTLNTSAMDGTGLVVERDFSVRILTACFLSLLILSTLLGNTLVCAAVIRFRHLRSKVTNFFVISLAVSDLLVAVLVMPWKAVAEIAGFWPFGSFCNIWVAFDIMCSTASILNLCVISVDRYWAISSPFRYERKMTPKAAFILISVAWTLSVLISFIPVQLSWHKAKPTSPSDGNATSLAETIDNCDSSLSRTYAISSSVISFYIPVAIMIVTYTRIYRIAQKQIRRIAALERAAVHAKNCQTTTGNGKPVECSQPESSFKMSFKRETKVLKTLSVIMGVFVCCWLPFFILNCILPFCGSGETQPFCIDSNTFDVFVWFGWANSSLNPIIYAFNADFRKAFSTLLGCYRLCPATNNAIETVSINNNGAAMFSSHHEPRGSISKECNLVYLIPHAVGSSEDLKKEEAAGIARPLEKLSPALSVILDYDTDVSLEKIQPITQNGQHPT
M1 antag – antagonists of rat M1 muscarinic receptor | B-score at 10 µM | Muscarinic acetylcholine receptor M1 (Rattus norvegicus), P08482 | CHO-M1 cells, Fluo-4 calcium, ACh EC80 antagonist mode; stronger effect = lower value | AID 628, 2007 | 64,000 tested, 3.4% active;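 active = calcium fluorescence response, raw or row-and-column corrected B-score, differing from the plate sample mean either way at a set confidence level, mostly lower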
SF-1 act – activators of human SF-1, primary screen, cell-based, CHO-K1, Gal4-SF-1 LBD, luciferase luminescence; Steroidogenic factor 1 (Homo sapiens), Q13285; CHO-K1 Gal4-SF-1 LBD luciferase reporter; % increase over DMSO SF-1-specific signal; activation, % at 10 µM; 65,000 tested, 1.9% active;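 active = activation above the mean activation of all tested compounds plus 3 SD, cut at about 50% in these data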
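Compound – one dose, 10 µM compound, 1% DMSO · Test system – transient Gal4-SF-1 LBD reporter, CHO-K1 · Input – 4,000 cells in each well · Read-out basis – percent activation relative to DMSO median and mock-transfected background · Replicates – single measurement per compound · Technique – steady-glow luciferase luminescence, read after 15 min reagent incubation · Timing – 20 h compound treatment, 37 °C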
M1 ag – M1 muscarinic receptor agonists, primary screen, CHO-M1 cells, Fluo-4 calcium, agonist mode | B-score at 10 µM | Fluo-4 calcium fluorescence; stronger effect = higher value | 64,000 tested, 3% active;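 active = fluorescence rise, raw or as B-score row- and column-corrected plate score, outside the 99.7% band of its plate's samples, either direction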
Htt clearance – clearance of mutant huntingtin inclusions, primary screen, imaging, HeLa Exon1htt(103Q)mCFP, confocal imaging | 47,000 tested, 0.42% active | aggregate imaging; zero = plate's median compound well | inhibition, % at 1.5 µM;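 active = inhibition of aggregate fluorescence above about 70%, also judged a hit by eye on the cell image, limit read from the data, passing the limit was not always enough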;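 note: cells exposed to compound for three days before fixation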
M1 antag conf – rat M1 muscarinic receptor antagonists, confirmation, CHO cells, Fluo-4 calcium, duplicate. 1,700 tested, 43% active. AID 677, 2007. shares compounds with M1 antag. ACh EC80 antagonism; stronger effect = lower value. calcium response (max-min fluorescence) at 10 µM;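 active = calcium response below the same-plate mean of wells given acetylcholine alone at its 80%-effect dose, minus 3 SD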;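 note: raw fluorescence intensity difference in arbitrary instrument units and not normalized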
mGluR4 antag – human mGluR4 response to M1 antagonist hits, M1 allosteric modulator project, cell-based, antagonist mode, secondary assay 1. shares compounds with M1 antag. AID 678, 2007. 1,700 tested, 0.9% active. CHO-mGluR4 calcium flux, Fluo-4 fluorescence, glutamate EC80; stronger effect = lower value. fluorescence response (max-min) at 10 µM;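 active = fluorescence response below the plate's average for near-maximal glutamate wells, less 3 SD of those wells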;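 note: raw unnormalized fluorescence span taken in the window right after glutamate addition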
D1 PAM confirm – D1 receptor positive allosteric modulators, retest, confirmation, cell-based, HEK293 D1, CRE-luciferase, duplicate; dopamine EC30 potentiation; stronger effect = higher value; 2,200 tested, 88% active; shares compounds with D1 allo mod; luminescence at 10 µM; AID 642, 2007;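 active = luminescence in either of two replicates above the same-plate mean plus 3 SD of the low-dose dopamine control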
D1 no dopamine – D1 receptor agonism without dopamine, confirmation, mechanism study for D1 allosteric modulator project, cell-based, HEK293 D1, CRE-luciferase, secondary assay 1; shares compounds with D1 allo mod; luminescence, no dopamine; stronger effect = higher value; luminescence at 10 µM; 1,900 tested, 0.8% active; AID 646, 2007; in the data active = luminescence above about 3900
Isoprot counter – counter-screen for D1 modulators: isoproterenol response in HEK293 cells; 2,200 tested, 63% active; calls only at 10 µM; HEK293 D1 CRE-luciferase, isoproterenol EC30 counter-screen; shares compounds with D1 allo mod;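 active = luminescence in either replicate above plate mean of wells with a partly effective reference agonist dose plus 3 SD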;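 note: isoproterenol raises cAMP through native beta-adrenoceptor Gs so signal bypasses D1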
* hit, by the source's call; i = inactive; ? = inconclusive; . = not tested or not shown; + = active, no number. This is a sample that favours compounds with a hit; in the whole collection about 11% have one here.

SMILES	RORA act	D1 allo mod	M1 antag	SF-1 act	M1 ag	Htt clearance	M1 antag conf	mGluR4 antag	D1 PAM confirm	D1 no dopamine	Isoprot counter
O=C(Nc1ccc2c(c1)OCO2)C1CCN(Cc2cnn(-c3ccccc3)c2-n2cccc2)CC1	3	0.21	-2.1*	6	0.32	.	639	281	.	.	.
Cc1onc(-c2ccccc2Cl)c1C(=O)Nc1ccc(-c2nnc3n2CCCCC3)cc1	-4	-0.36	-2.3*	1	0.36	.	408*	216	.	.	.
Clc1ccc(-n2nnnc2-c2ccccc2)cc1Cl	-25	13*	-2.6*	-9	0.35	.	516	250	19112*	1808	+
CC(C)(C)NC(=O)c1ccc2c(c1)N(CC(=O)N1CCN(c3ccccc3F)CC1)C(=O)C(C)(C)O2	1	0.28	-0.16	13	1.5	.	.	.	.	.	.
CCCn1c2c(c(O)c(C(=O)Nc3ncccc3C)c1=O)CCCC2	1	.	-2.3*	-21	-1.1	7	421*	208	.	.	.
CC(C)c1nnc(NC(=O)CCC(=O)NCc2ccc3c(c2)OCO3)s1	10	-0.072	0.042	4	-0.69	-77	.	.	.	.	.
Cc1ccc(CSC2=NCCN2C(=O)c2ccco2)cc1	-11	0.74	0.0085	-3	1.3	.	.	.	.	.	.
COc1cccc(-n2c(SC)nnc2-c2cnccn2)c1	-1	14*	-3*	-8	0.68	24	622	266	5740	1548	i
COc1cc(-c2nc(S(=O)(=O)c3ccc(C)cc3)c(N3CCOCC3)o2)cc(OC)c1OC	-5	5.4*	-13*	-24	0.43	.	569	183	8652*	1408	+
CC(C)NC(=O)COc1ncnc2sccc12	.	.	.	.	.	42	.	.	.	.	.
CCOC(=O)c1sc(NC(=O)CSc2nncs2)c(C(=O)OCC)c1C	7	4*	-5*	0	-0.19	-91	555	247	6908*	1576	i
COc1ccc(S(=O)(=O)N(C)CC(=O)N2CCCCCC2)cc1OC	1	-0.34	0.17	-1	1.1	.	.	.	.	.	.
COC(=O)c1[nH]c2ccccc2c1NC(=O)CN1CCN(C(=O)c2ccco2)CC1	5	0.015	0.34	-1	-1.6	.	.	.	.	.	.
O=C(C1CCC(N2C(=O)C3CC=CCC3C2=O)CC1)N1CCCCC1 (configuration not stated)	25	0.22	0.013	-9	-0.06	7	.	.	.	.	.
Cc1ccccc1S(=O)(=O)Cc1ccc(C(=O)N2CC(C)CC(C)C2)o1 (configuration not stated)	22	-0.018	0.0081	4	-0.89	?	.	.	.	.	.
c1ccc(N(c2ccccc2)c2nc(N3CCCC3)nc(-n3ccnc3)n2)cc1	-19	-0.23	0.57	-7	-0.29	-55	.	.	.	.	.
O=C(NC1CCCCC1)c1sc(=S)n2c1[nH]c(=O)c1ccccc12	5	-2.1	-1.8*	-11	2.6	21	529	243	.	.	.
O=C(Cn1ncc2c1-c1ccccc1OC2)Nc1nc2ccccc2s1	36	-0.23	-0.09	-29	0.088	.	.	.	.	.	.
CCCSc1nnc2c(n1)OC(c1cccn1C)N(C(C)=O)c1ccccc1-2 (configuration not stated)	-15	-0.09	-10*	-19	0.28	-42	23*	229	.	.	.
COc1ccc(-c2noc(CCC(=O)Nc3ccc(C)c(C)c3)n2)cc1	-5	-0.3	-3.2*	0	-0.0018	.	647	166	.	.	.
COc1ccc(CN2CCN(S(=O)(=O)c3ccc(NC(C)=O)cc3)CC2)cc1OC	-9	5.2*	-2.7*	15	-1.5	-58	529	212	15368*	1544	+
COC(=O)Nc1ccc2c(c1)N(C(=O)CCN1CCOCC1)c1ccccc1S2	-26	4.3*	-5.2*	-16	-0.29	-20	495*	248	8120*	1920	i
Cc1cccn2c(=O)c3cc(C(=O)NCc4ccccc4)c(=N)n(CCCN4CCOCC4)c3nc12	12	0.015	-3.3*	-5	1.1	.	337*	195	.	.	.
COc1ccc(CC(=O)Nc2cccc(C(=O)O)c2C)cc1	6	0.44	0.22	34	0.44	.	.	.	.	.	.
CCC(c1nnc(SCC(=O)Nc2ccc(C(=O)Nc3ccccc3OC)cc2)o1)N(C)C (configuration not stated)	-17	.	0.005	10	-0.48	.	.	.	.	.	.
SMILES	RORA act	D1 allo mod	M1 antag	SF-1 act	M1 ag	Htt clearance	M1 antag conf	mGluR4 antag	D1 PAM confirm	D1 no dopamine	Isoprot counter
O=S1(=O)N=C(N2CCc3ccccc3C2)c2ccccc21	-35	2.4*	-2.1*	16	0.52	21	600*	191	6388*	1564	i
CCCCNC(=O)CN(C1CCCCC1)S(C)(=O)=O	-17	0.37	0.35	-8	-0.011	37	.	.	.	.	.
CCOC(=O)c1c(-c2cccs2)csc1NC(=O)CSc1ncn[nH]1	4	3.3*	-2.7*	29	-0.39	.	621	235	11080*	2064	i
CCOC(=O)c1ccc(NC(=O)c2cc3ccccc3o2)cc1	12	-0.93	.	2	.	.	.	.	.	.	.
CCOC(=O)C1CCN(C(c2cccc(OC)c2)c2sc3nc(C)nn3c2O)CC1 (configuration not stated)	6	0.27	0.85	-9	0.079	.	.	.	.	.	.
Cc1ccc(C2C(C(=O)c3cc4ccccc4o3)=C(O)C(=O)N2CCN2CCOCC2)o1 (configuration not stated)	40	0.087	-6.8*	21	-0.54	10	665	241	.	.	.
